The target of data set [1] is Large neutral amino acids transporter small subunit 1 (Rattus norvegicus) (UniProt Q63016). The data set is described as follows: Binding affinity at LAT1 in rat brain assessed Inhibition of [14C]L-leucine PA uptake at 70 uM. Type of data set: tissue-based. The method in brief:
(§1)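 In situ rat brain perfusion with pH 7.4 bicarbonate-buffered saline (37 °C, 95% O2/5% CO2). [14C]L-leucine 0.2 µCi/mL perfused 30 s alone (100% PA product) or co-perfused with 70 µM prodrug. PA product derived from brain radioactivity measured by liquid scintillation counting; [14C]sucrose (0.2 µCi/mL) used as vascular marker. Inhibition relative to control PA; n=3–5.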

Data set [2] in a line: Stability in aqueous buffer at pH 7.4. Type of data set: physicochemical. The method in brief:
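Chemical hydrolysis in 0.16 M phosphate buffer pH 7.4 (ionic strength 0.5) at 37 °C in a thermostatted water bath. Disappearance followed by HPLC; pseudo-first-order half-life; n=2.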

Data set [3] can be described thus: Stability in rat serum assessed as half life of hydrolysis. Type of data set: ADME, cell-free. The method, boiled down: (§2)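 Enzymatic hydrolysis at 37 °C in rat serum diluted to 80%, brain homogenate diluted to 20%, or liver homogenate diluted to 50% (v/v) with 0.16 M phosphate buffer pH 7.4. Aliquots taken into acetonitrile to precipitate protein, then analysed by HPLC. Pseudo-first-order half-lives; n=3.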

Data set [4] in a line: Stability in rat brain assessed as half life of hydrolysis. Type of data set: ADME, tissue-based. The method, boiled down:
as §2

Data set [5] in a line: Stability in rat liver assessed as half life of hydrolysis. Type of data set: ADME, tissue-based. The method in brief: as §2
The target of data set [6] is Large neutral amino acids transporter small subunit 1 (Rattus norvegicus) (UniProt Q63016). The data set is described as follows: Inhibition of [14C]L-leucine uptake at LAT1 in rat brain at 70 uM by perfusion technique. Type of data set: tissue-based. The method in brief:
as §1

The nature of data set [7]: (§3) Drug uptake in rat brain after 60 secs perfusion. Type of data set: ADME, tissue-based. The following applies: brain, other: perfusion. The method, boiled down: (§4)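 In situ rat brain perfusion, 60 s at 37 °C, with seven prodrug concentrations from 0 to 138 µM in bicarbonate-buffered saline pH 7.4. Vasculature then washed 30 s with cold (5 °C) prodrug-free medium. Brain hemisphere homogenised, acidified, ethyl acetate-extracted and analysed by HPLC. Km and Vmax from nonlinear Michaelis–Menten fit; mean ± SD, n=3.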

For data set [8], the system named is Brain. Described as §3. Type of data set: ADME, tissue-based. The following applies: in vivo, 1 min. The method, boiled down:
as §4

Data set [9] relates to Brain. The data set can be described thus: Drug uptake in rat brain at 64 uM by perfusion technique. Type of data set: ADME, tissue-based. The following applies: in vivo. The method, boiled down: (§5)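 Rat brain perfused in situ for 60 s at 37 °C with 64 µM prodrug, alone or with 2 mM BCH added to the medium. Vasculature washed 30 s with cold prodrug-free medium. Brain uptake in pmol/mg/min quantified by HPLC after extraction; n=3; two-tailed independent t test.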

Data set [10] relates to Brain. The data set can be described thus: Drug uptake in rat brain at 64 uM in presence of 2-aminobicyclo(2,2,1)heptane-2-carboxylic acid by perfusion technique. Type of data set: ADME, tissue-based. The following applies: in vivo. The method in brief:
as §5

Large neutral amino acids transporter small subunit 1 (Rattus norvegicus), sequence (Q63016 whole entry, looked up, the tested form may be a part): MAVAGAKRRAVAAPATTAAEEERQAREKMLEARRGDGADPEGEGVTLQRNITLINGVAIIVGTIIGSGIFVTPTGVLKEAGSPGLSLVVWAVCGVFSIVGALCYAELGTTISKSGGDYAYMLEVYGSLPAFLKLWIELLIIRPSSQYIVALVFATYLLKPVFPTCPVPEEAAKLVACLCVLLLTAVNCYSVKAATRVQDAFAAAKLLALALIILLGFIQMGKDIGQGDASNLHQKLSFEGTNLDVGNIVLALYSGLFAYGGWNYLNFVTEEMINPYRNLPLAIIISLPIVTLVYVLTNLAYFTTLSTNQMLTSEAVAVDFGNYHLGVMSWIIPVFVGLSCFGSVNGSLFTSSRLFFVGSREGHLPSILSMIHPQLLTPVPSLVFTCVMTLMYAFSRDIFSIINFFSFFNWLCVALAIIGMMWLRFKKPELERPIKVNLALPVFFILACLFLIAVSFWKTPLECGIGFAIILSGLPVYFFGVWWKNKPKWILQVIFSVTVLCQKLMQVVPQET

In data set [1], `CC(C)CC(NC(=O)C(C)c1cccc(C(=O)c2ccccc2)c1)C(=O)O` (stereo not drawn) had an Activity of 0.0266 mL/s/g.
As to `CC(C(=O)OCCOC(=O)[C@@H](N)Cc1ccccc1)c1cccc(C(=O)c2ccccc2)c1` (stereo partly drawn), in data set [1], the Activity stood at 0.0282 mL/s/g.
As for `CC(C)C[C@H](N)C(=O)OCCOC(=O)C(C)c1cccc(C(=O)c2ccccc2)c1` (stereo partly drawn), the Activity in [1] is 0.0212 mL/s/g.
The half-life is the time in which the quantity being followed falls by half. The term inhibition denotes how much of the control response was suppressed. As a reminder, the Km is the substrate concentration at which the rate is half of its maximum. As a reminder, the Vmax is the rate approached at saturating substrate. Take `CC(C(=O)Oc1ccc(C[C@H](N)C(=O)O)cc1)c1cccc(C(=O)c2ccccc2)c1.Cl` (stereo partly drawn): the half-life is 1350 min in [2], 10.2 min in data set [3], 4.4 min in data set [4] and 2.8 min in data set [5]. The inhibition in [6] is 98.5%. In [7], the Michaelis-Menten constant (Km) at 1 min came to 22.5 µM. In the data set with Brain [8], the Vmax was determined as 1.41 pmol/min/mg. In addition, the Drug uptake worked out at 0.846 pmol/min/mg in the data set with Brain [9] and 0.362 pmol/min/mg in the data set on Brain [10].
On to `CC(C(=O)NC(Cc1ccccc1)C(=O)O)c1cccc(C(=O)c2ccccc2)c1` (stereo not drawn), for which the Activity in data set [1] was 0.0191 mL/s/g.
